# ChEMBL document CHEMBL2057149 (J Med Chem, 2012)
# pIC50, pKd, pKi: −log10 of the molar value. Active and inactive are the calls of the source. The calls are words filed in the database; no cut-off is given here.
# Experiments:
# [1] = target: Fibroblast growth factor 1 (Homo sapiens, UniProt P05230); assay: Binding affinity to FGF-1 by surface plasmon resonance assay
# In short: (§1)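 Solution-affinity SPR on heparin-coated CM4 chips. FGF-1 measured in HBS-EP (10 mM HEPES pH 7.4, 150 mM NaCl, 3.0 mM EDTA, 0.005% polysorbate 20); FGF-2 measured in HBS-EP with 300 mM NaCl. Kd is the average of at least duplicate measurements ± SD.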
# [2] = target: Fibroblast growth factor 2 (Homo sapiens, UniProt P09038); assay: Binding affinity to FGF-2 by surface plasmon resonance assay; in short: as §1
# Heparanase = target: T1, Heparanase (Homo sapiens, UniProt Q9Y251); assay: Inhibition of human recombinant heparanase after 2 to 24 hrs by WST1 dye based fondaparinux assay
# T1 sequence (Q9Y251 whole entry): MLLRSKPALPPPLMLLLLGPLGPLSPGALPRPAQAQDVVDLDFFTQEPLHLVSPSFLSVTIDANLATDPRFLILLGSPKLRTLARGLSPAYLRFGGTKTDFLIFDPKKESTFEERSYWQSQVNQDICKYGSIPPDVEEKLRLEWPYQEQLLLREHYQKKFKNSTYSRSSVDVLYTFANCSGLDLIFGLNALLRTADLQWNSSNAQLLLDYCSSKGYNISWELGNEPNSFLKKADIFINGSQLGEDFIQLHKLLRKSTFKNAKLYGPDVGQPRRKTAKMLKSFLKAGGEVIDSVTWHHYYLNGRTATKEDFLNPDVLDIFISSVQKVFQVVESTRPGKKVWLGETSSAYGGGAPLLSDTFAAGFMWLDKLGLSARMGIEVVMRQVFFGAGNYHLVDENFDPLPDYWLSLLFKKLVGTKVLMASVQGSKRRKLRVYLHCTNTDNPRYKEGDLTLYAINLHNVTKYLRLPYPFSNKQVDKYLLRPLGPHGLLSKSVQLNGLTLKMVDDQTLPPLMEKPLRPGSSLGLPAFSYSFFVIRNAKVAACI
# HUVEC [3] = assay: Antiangiogenic activity in FGF1-stimulated HUVEC cells after 72 hrs by CellTiter assay; type: functional, cell-based; details: Homo sapiens
# HUVEC [4] = assay: Antiangiogenic activity in FGF2-stimulated HUVEC cells after 72 hrs by CellTiter assay; type: functional, cell-based; details: Homo sapiens
# HUVEC [5] = assay: Antiangiogenic activity in VEGF-stimulated HUVEC cells after 72 hrs by CellTiter assay; type: functional, cell-based; details: Homo sapiens
# HMVEC [6] = assay: Antiangiogenic activity in FGF1-stimulated HMVEC cells after 72 hrs by CellTiter assay; type: functional, cell-based; details: Homo sapiens
# HMVEC [7] = assay: Antiangiogenic activity in FGF2-stimulated HMVEC cells after 72 hrs by CellTiter assay; type: functional, cell-based; details: Homo sapiens
# HMVEC [8] = assay: Antiangiogenic activity in VEGF-stimulated HMVEC cells after 72 hrs by CellTiter assay; type: functional, cell-based; details: Homo sapiens
# Aorta [9] = assay: Antiangiogenic activity in Sprague-Dawley rat aorta assessed as inhibition of tube formation dosed daily at 10 uM measured up to 8 days by matrigel assay; type: functional
# In short: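 Aortas from 6–10-week Sprague–Dawley rats were cut into 1 mm rings, bisected and embedded in Matrigel. Cultured in EBM-2 with 2% FCS and supplements except heparin, without exogenous growth factors. Compound was usually given at two concentrations within 1–50 μM from 10 mM PBS stocks, replenished every 48 h. Microvessels were scored 0–5 up to 8 days by two independent investigators.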
# Plasma [10] = assay: Anticoagulant activity in pooled human plasma assessed as activated partial thromboplastin time at 0.1 mg/ml; type: ADME, cell-free
# In short: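 APTT of pooled normal human plasma measured with compound at 0–100 μg/mL in PBS on a ball coagulameter, using unfractionated heparin as the reference. Normal range 26–36 s; coefficient of variation 2% at 36 s and 5–7% at 90 s or above. Values are the mean of two determinations.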
# Plasma [11] = assay: Anticoagulant activity in pooled human plasma assessed as prolongation of the recalcification time at 0.1 mg/ml by Heptest assay; type: ADME, cell-free
# In short: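 Heptest clotting time in pooled normal human plasma; normal range 13–20 s. Values are the mean of two determinations.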
# [12] = target: Vascular endothelial growth factor A (Homo sapiens) (UniProt P15692); assay: Binding affinity to VEGF by surface plasmon resonance assay
# HUVEC [13] = assay: Antiangiogenic activity in HUVEC cells assessed as inhibition of tube formation at 10 uM after 18 hrs by matrigel assay; type: functional; details: Homo sapiens
# In short: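 HUVECs (passage 4 or 5, 70–80% confluent) suspended at 4 × 10⁵/mL in EGM2 with all supplements except heparin, mixed 1:1 with compound (final 10, 50 or 100 μM) in triplicate. Plated on growth factor-reduced Matrigel for 18 h. Branching nodes joining ≥3 tubules counted manually by phase-contrast microscopy. Reported as % inhibition versus untreated cells.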
# HUVEC [14] = assay: Antiangiogenic activity in HUVEC cells assessed as inhibition of tube formation after 18 hrs by matrigel assay; type: functional, cell-based; details: Homo sapiens
# In short: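 HUVECs at passage 4–5 (70–80% confluent) resuspended at 4 × 10⁵/mL in EGM2 with all supplements except heparin. Cells mixed with compound to final 10, 50 or 100 μM and plated in triplicate on growth-factor-reduced Matrigel for 18 h. Branching nodes joining three or more tubules counted by phase-contrast microscopy; percent inhibition versus untreated cells.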
# Aorta [15] = assay: Antiangiogenic activity in Sprague-Dawley rat aorta assessed as inhibition of tube formation measured up to 8 days by matrigel assay; type: functional, tissue-based; details: 192 h
# In short: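 Aortas from 6–10-week Sprague–Dawley rats cut into 1 mm rings, bisected and embedded in Matrigel. Cultured in EBM-2 with 2% FCS, supplements but no heparin and no added growth factor. Compound usually given at two concentrations within 1–50 μM (10 mM PBS stock), medium renewed every 48 h. Microvessels scored 0–5 up to 8 days by two independent observers.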
# Aorta [16] = assay: Cytotoxicity against Sprague-Dawley rat aorta assessed as VEGF-induced microvessel formation measured 6 days post compound treatment grown on fresh medium containing VEGF; type: tissue-based; details: 144 h
# In short: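 Viability check on rat aortic ring cultures: after compound exposure, compound/medium withdrawn on day 6 or 7 and replaced with complete medium containing VEGF (typically 10 ng/mL) for up to 7 further days. Renewed microvessel sprouting taken as evidence of viable tissue.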
# Rattus norvegicus = assay: Elimination half life in Sprague-Dawley rat at 10 mg/kg, sc using [3H]-labeled compound administered as three bolus doses at 96 hrs interval; type: ADME, organism-based; design: dose 10 mg/kg, route subcutaneous; details: in vivo
# Chain of Fibroblast growth factor 1 (P05230 whole entry): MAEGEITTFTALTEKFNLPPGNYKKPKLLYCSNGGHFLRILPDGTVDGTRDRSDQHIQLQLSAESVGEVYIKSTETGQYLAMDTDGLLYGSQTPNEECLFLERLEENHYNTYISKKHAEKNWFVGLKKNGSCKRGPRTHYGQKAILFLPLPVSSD
# Chain of Fibroblast growth factor 2 (P09038 143-288 limits assumed): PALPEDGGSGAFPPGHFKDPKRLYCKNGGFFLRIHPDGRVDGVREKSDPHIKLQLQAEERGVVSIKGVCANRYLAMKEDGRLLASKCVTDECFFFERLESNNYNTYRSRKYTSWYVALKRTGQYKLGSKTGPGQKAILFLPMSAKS
SMILES,pKd [1],pKd [2],pKi (Heparanase),pIC50 (HUVEC [3]),pIC50 (HUVEC [4]),pIC50 (HUVEC [5]),Activity (HMVEC [6]),Activity (HMVEC [7]),Activity (HMVEC [8]),inhibition (INH) (Aorta [9]),APTT (Plasma [10]),Time (Plasma [11]),pKd [12],inhibition at 10 µM (HUVEC [13]),pIC50 (HUVEC [14]),pIC50 (Aorta [15]),Activity (Aorta [16]),beta t1/2 (Rattus norvegicus)
CC(C)CCC[C@@H](C)[C@H]1CC[C@H]2[C@@H]3CC[C@H]4C[C@@H](OCc5cn([C@@H]6O[C@H](COS(=O)(=O)[O-])[C@@H](O[C@H]7O[C@H](COS(=O)(=O)[O-])[C@@H](O[C@H]8O[C@H](COS(=O)(=O)[O-])[C@@H](O[C@H]9O[C@H](COS(=O)(=O)[O-])[C@@H](OS(=O)(=O)[O-])[C@H](OS(=O)(=O)[O-])[C@H]9OS(=O)(=O)[O-])[C@H](OS(=O)(=O)[O-])[C@H]8OS(=O)(=O)[O-])[C@H](OS(=O)(=O)[O-])[C@H]7OS(=O)(=O)[O-])[C@H](OS(=O)(=O)[O-])[C@H]6OS(=O)(=O)[O-])nn5)CC[C@]4(C)[C@H]3CC[C@]12C.[Na+].[Na+].[Na+].[Na+].[Na+].[Na+].[Na+].[Na+].[Na+].[Na+].[Na+].[Na+].[Na+],8.01,6.41,8.43,5.64,6.19,5.66,Active,Active,Active,>80%,104 s,45.5 s,7.02,–,–,–,–,–
CCCCCCCCCCCCCCCCCC(=O)NCCCO[C@H]1O[C@H](COS(=O)(=O)[O-])[C@@H](OS(=O)(=O)[O-])[C@H](OS(=O)(=O)[O-])[C@@H]1O[C@H]1O[C@H](COS(=O)(=O)[O-])[C@@H](OS(=O)(=O)[O-])[C@H](O[C@H]2O[C@H](COS(=O)(=O)[O-])[C@@H](OS(=O)(=O)[O-])[C@H](O[C@H]3O[C@H](COS(=O)(=O)[O-])[C@@H](OS(=O)(=O)[O-])[C@H](OS(=O)(=O)[O-])[C@@H]3OS(=O)(=O)[O-])[C@@H]2OS(=O)(=O)[O-])[C@@H]1OS(=O)(=O)[O-].[Na+].[Na+].[Na+].[Na+].[Na+].[Na+].[Na+].[Na+].[Na+].[Na+].[Na+].[Na+].[Na+],9.36,6.97,8.22,5.81,6.15,6.22,Active,Active,Active,–,68.1 s,24.5 s,7.40,> 80%,–,–,–,–
CCCCCCCCCCCCCCCCCC(=O)NCCCO[C@@H]1O[C@H](COS(=O)(=O)[O-])[C@@H](O[C@H]2O[C@H](COS(=O)(=O)[O-])[C@@H](O[C@H]3O[C@H](COS(=O)(=O)[O-])[C@@H](O[C@H]4O[C@H](COS(=O)(=O)[O-])[C@@H](OS(=O)(=O)[O-])[C@H](OS(=O)(=O)[O-])[C@H]4OS(=O)(=O)[O-])[C@H](OS(=O)(=O)[O-])[C@H]3OS(=O)(=O)[O-])[C@H](OS(=O)(=O)[O-])[C@H]2OS(=O)(=O)[O-])[C@H](OS(=O)(=O)[O-])[C@H]1OS(=O)(=O)[O-].[Na+].[Na+].[Na+].[Na+].[Na+].[Na+].[Na+].[Na+].[Na+].[Na+].[Na+].[Na+].[Na+],–,–,–,–,6.10,–,Active,Active,Active,–,65.8 s,32.2 s,7.85,> 80%,–,–,–,–
CC(C)CCC[C@@H](C)[C@H]1CC[C@H]2[C@@H]3CC[C@H]4C[C@@H](O[C@@H]5O[C@H](COS(=O)(=O)[O-])[C@@H](O[C@H]6O[C@H](COS(=O)(=O)[O-])[C@@H](O[C@H]7O[C@H](COS(=O)(=O)[O-])[C@@H](O[C@H]8O[C@H](COS(=O)(=O)[O-])[C@@H](OS(=O)(=O)[O-])[C@H](OS(=O)(=O)[O-])[C@H]8OS(=O)(=O)[O-])[C@H](OS(=O)(=O)[O-])[C@H]7OS(=O)(=O)[O-])[C@H](OS(=O)(=O)[O-])[C@H]6OS(=O)(=O)[O-])[C@H](OS(=O)(=O)[O-])[C@H]5OS(=O)(=O)[O-])CC[C@]4(C)[C@H]3CC[C@]12C.[Na+].[Na+].[Na+].[Na+].[Na+].[Na+].[Na+].[Na+].[Na+].[Na+].[Na+].[Na+].[Na+],–,6.41,–,–,–,–,Active,Active,Active,>80%,71.9 s,28.6 s,7.54,> 80%,5.70,5.96,Non-toxic,> 50 h
CC(C)CCC[C@@H](C)[C@H]1CC[C@H]2[C@@H]3CC[C@H]4C[C@@H](O[C@H]5O[C@H](COS(=O)(=O)[O-])[C@@H](OS(=O)(=O)[O-])[C@H](OS(=O)(=O)[O-])[C@@H]5O[C@H]5O[C@H](COS(=O)(=O)[O-])[C@@H](OS(=O)(=O)[O-])[C@H](O[C@H]6O[C@H](COS(=O)(=O)[O-])[C@@H](OS(=O)(=O)[O-])[C@H](O[C@H]7O[C@H](COS(=O)(=O)[O-])[C@@H](OS(=O)(=O)[O-])[C@H](OS(=O)(=O)[O-])[C@@H]7OS(=O)(=O)[O-])[C@@H]6OS(=O)(=O)[O-])[C@@H]5OS(=O)(=O)[O-])CC[C@]4(C)[C@H]3CC[C@]12C.[Na+].[Na+].[Na+].[Na+].[Na+].[Na+].[Na+].[Na+].[Na+].[Na+].[Na+].[Na+].[Na+],9.22,6.80,8.24,5.89,6.10,5.92,Active,Active,Active,>80%,94 s,28 s,7.66,> 80%,–,–,–,–
